In ChEMBL document CHEMBL3407461 (J Med Chem, 2014) one finds inhibition, Time and Emax data, which are given here for 15 molecules.

Test [1] concerns the target T1, Adenosine receptor A1 (Homo sapiens) (UniProt P30542).
T1 sequence (whole entry): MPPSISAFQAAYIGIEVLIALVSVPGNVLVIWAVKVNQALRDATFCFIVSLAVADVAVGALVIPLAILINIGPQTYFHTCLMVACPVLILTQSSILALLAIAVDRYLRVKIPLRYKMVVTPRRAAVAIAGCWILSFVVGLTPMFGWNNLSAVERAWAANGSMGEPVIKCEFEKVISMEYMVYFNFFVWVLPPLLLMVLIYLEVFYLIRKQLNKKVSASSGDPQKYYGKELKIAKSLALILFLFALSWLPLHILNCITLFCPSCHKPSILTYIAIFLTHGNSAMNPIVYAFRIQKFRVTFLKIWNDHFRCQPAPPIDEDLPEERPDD
The test can be described thus: Displacement of [3H]R-PIA from human recombinant A1 adenosine receptor expressed in CHO cells at 10 uM after 60 mins by liquid scintillation counting. Type of test: cell-based.

Test [2] concerns the target Adenosine receptor A2a (Homo sapiens) (UniProt P29274). In words: Displacement of [3H]CGS21680 from human recombinant A2A adenosine receptor expressed in HEK293 cells at 10 uM after 60 mins by liquid scintillation counting. The class given is cell-based.
The subject of test [3] is Mus musculus. The test can be described thus: Antinociceptive activity in chronic constriction injury neutropathic pain CD-1 mouse model assessed as time for peak protection at 3 umol/kg, po. Type of test: functional. Summed up: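 Male CD-1 mice (25−30 g), chronic constriction injury of left sciatic nerve (Bennett model) under isoflurane. Dosed by gavage (3 μmol/kg, 0.2 mL) at peak mechano-allodynia on day 7; vehicle 10% DMSO in 0.5% methylcellulose. Paw withdrawal threshold (g) measured on the ipsilateral hind paw from 30 min to 5 h post dose. Expressed as % reversal, mean ± SEM over n animals.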

The subject of test [4] is Mus musculus. The test can be described thus: Antinociceptive activity in chronic constriction injury neutropathic pain CD-1 mouse model assessed as maximum protection on ipsilateral hind paw at 3 umol/kg, po after 30 mins to 5 hrs post dose relative to control. The class given is functional. The note with it: CD-1, po.

Chain of Adenosine receptor A2a (Homo sapiens) (P29274 whole entry): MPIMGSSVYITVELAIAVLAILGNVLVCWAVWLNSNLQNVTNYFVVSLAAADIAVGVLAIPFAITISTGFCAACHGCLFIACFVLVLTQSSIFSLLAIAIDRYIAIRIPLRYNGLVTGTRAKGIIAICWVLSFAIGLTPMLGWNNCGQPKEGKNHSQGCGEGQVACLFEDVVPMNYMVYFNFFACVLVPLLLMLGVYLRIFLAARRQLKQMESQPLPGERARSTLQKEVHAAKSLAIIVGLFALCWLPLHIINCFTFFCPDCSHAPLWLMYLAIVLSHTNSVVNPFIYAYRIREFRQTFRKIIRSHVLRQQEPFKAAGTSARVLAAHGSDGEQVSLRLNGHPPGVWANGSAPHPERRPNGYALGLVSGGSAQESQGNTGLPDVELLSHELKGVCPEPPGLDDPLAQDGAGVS

For the molecule `CNC(=O)[C@@]12C[C@@H]1[C@@H](n1cnc3c(NC)nc(C#Cc4cc(C)c(C)o4)nc31)[C@H](O)[C@@H]2O`, the values for the inhibition in test [1] and in test [2] were 15% and 21%, respectively. Moreover, the Time with Mus musculus [3] came to 1 h.

Regarding `CNC(=O)[C@@]12C[C@@H]1[C@@H](n1cnc3c(NC)nc(C#Cc4ccccc4OC)nc31)[C@H](O)[C@@H]2O`, the inhibition in test [1] was 12%; in test [2], 20%. Moreover, the Emax at 3 µmol/kg with Mus musculus [4] was determined as 64.3%. The Time with Mus musculus [3] stood at 1 h.

Consider `CNC(=O)[C@@]12C[C@@H]1[C@@H](n1cnc3c(NC)nc(C#Cc4cc[nH]n4)nc31)[C@H](O)[C@@H]2O`, for which the inhibition in test [1] was 30%; in test [2] it was 19%. The Time with Mus musculus [3] was found to be 0.5 h.

`CNC(=O)[C@@]12C[C@@H]1[C@@H](n1cnc3c(NC)nc(C#Cc4ccsc4)nc31)[C@H](O)[C@@H]2O`: the inhibition was found to be 11% in test [1] and 3% in test [2]. Further, the Time in the test with Mus musculus [3] is 0.5 h.

As to `CNC(=O)[C@@]12C[C@@H]1[C@@H](n1cnc3c(NC)nc(C#Cc4ccc(CO)cc4)nc31)[C@H](O)[C@@H]2O`, the inhibition in test [1] turned out to be 16%; in test [2], 11%. For the same molecule, the Time in the test on Mus musculus [3] amounted to 1 h.

As to `CNC(=O)[C@@]12C[C@@H]1[C@@H](n1cnc3c(NC)nc(C#Cc4cc5ccccc5o4)nc31)[C@H](O)[C@@H]2O`, the values for the inhibition in test [1] and in test [2] were 13% and 18%, respectively. For the same molecule, the Emax at 3 µmol/kg in the test with Mus musculus [4] came to 87.4%. In the test on Mus musculus [3], the Time was found to be 1 h.

Take `CNC(=O)[C@@]12C[C@@H]1[C@@H](n1cnc3c(NC)nc(C#Cc4ncccn4)nc31)[C@H](O)[C@@H]2O`: the inhibition in test [1] is 25%; in test [2] it was 27%. Also, the Emax at 3 µmol/kg with Mus musculus [4] amounted to 92.3%. Besides, the Time with Mus musculus [3] amounted to 0.5 h.

On to `CNC(=O)[C@@]12C[C@@H]1[C@@H](n1cnc3c(NC)nc(C#Cc4cccnc4)nc31)[C@H](O)[C@@H]2O`, for which the inhibition came out at 16% in test [1] and 12% in test [2]. For the same molecule, the Time with Mus musculus [3] was 0.5 h.

With `CNC(=O)[C@@]12C[C@@H]1[C@@H](n1cnc3c(NC)nc(C#Cc4cccc(OC)c4)nc31)[C@H](O)[C@@H]2O`, the inhibition was 8% in test [1] and 26% in test [2]. Also, in the test on Mus musculus [3], the Time was determined as 0.5 h.

In the case of `CNC(=O)[C@@]12C[C@@H]1[C@@H](n1cnc3c(NC)nc(C#Cc4ccncc4)nc31)[C@H](O)[C@@H]2O`, the inhibition came to 15% in test [1] and 2% in test [2]. Moreover, in the test on Mus musculus [3], the Time was determined as 1 h.

Regarding `CNC(=O)[C@@]12C[C@@H]1[C@@H](n1cnc3c(NC)nc(C#Cc4ccc(OC)cc4)nc31)[C@H](O)[C@@H]2O`, the inhibition in test [1] came to 10%; in test [2] it was 24%. Besides, the Time in the test with Mus musculus [3] amounted to 0.5 h.

For `CNC(=O)[C@@]12C[C@@H]1[C@@H](n1cnc3c(NC)nc(C#CC4CCCCC4)nc31)[C@H](O)[C@@H]2O`, the values for the inhibition in test [1] and in test [2] were 15% and 45%, respectively. For the same molecule, the maximum response (Emax) at 3 µmol/kg in the test on Mus musculus [4] came out at 64.1%. For the same molecule, the Time in the test on Mus musculus [3] stood at 1 h.

`CCc1ccc(C#Cc2nc(NC)c3ncn([C@H]4[C@H](O)[C@H](O)[C@]5(C(=O)NC)C[C@H]45)c3n2)o1`: the results for the inhibition in test [1] and in test [2] were 18% and 4%, respectively. The Time in the test with Mus musculus [3] is 1 h.

With `CNC(=O)[C@@]12C[C@@H]1[C@@H](n1cnc3c(NC)nc(C#Cc4cccc(C(F)(F)F)c4)nc31)C(O)C2O` (single isomer, unassigned), the inhibition in test [1] came to 10%; in test [2], 12%. Further, the Time in the test with Mus musculus [3] was determined as 0.5 h.

With `CNC(=O)[C@@]12C[C@@H]1[C@@H](n1cnc3c(NC)nc(C#Cc4cccnn4)nc31)[C@H](O)[C@@H]2O`, the inhibition worked out at 11% in test [1] and 13% in test [2]. Further, the Time with Mus musculus [3] was determined as 0.5 h.
